According to ChEMBL document CHEMBL1287774, “Discovery of new azaindole-based PI3Kα inhibitors: apoptotic and antiangiogenic effect on cancer cells” (Bioorg Med Chem Lett, 2010):
Each block holds one compound with its values, some of them ahead of it.

Assays:
[1] = biological target: Phosphatidylinositol 4,5-bisphosphate 3-kinase catalytic subunit alpha isoform (Homo sapiens, UniProt P42336); test: Inhibition of PI3Kalpha
T47D [2] = test: Antiproliferative activity against human T47D cells by MTT assay; assay type: functional, cell-based
Outline: (§1)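 Human breast cancer cultures (T47D, SK-BR3, MCF-7) exposed to compound. Cell viability is read by MTT and expressed as growth IC50.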

MCF7 = test: Antiproliferative activity against human MCF7 cells assessed as by MTT assay; assay type: functional, cell-based; outline: as §1
SK-BR-3 = test: Antiproliferative activity against human SKBR3 cells by MTT assay; assay type: functional, cell-based; outline: as §1
T47D [3] = test: Induction of apoptosis in human T47D cells assessed as increase in late apoptotic cells at 10 uM after 24 hrs using annexin-V FITC and PI staining by flow cytometric analysis relative to control; assay type: functional
Outline: (§2)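 T47D cells treated with various compound concentrations for 24 h, then stained with Annexin V-FITC and PI and analysed by flow cytometry. Early-apoptotic cells are Annexin V-positive/PI-negative. Changes are expressed relative to untreated control.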

T47D [4] = test: Induction of apoptosis in human T47D cells assessed as increase in late apoptotic cells at 1 uM after 24 hrs using annexin-V FITC and PI staining by flow cytometric analysis relative to control; assay type: functional; outline: as §2
HUVEC [5] = test: Antiangiogenic activity against HUVEC assessed as inhibition of tubular network formation on matrigels beds; assay type: functional, cell-based; settings: Homo sapiens
Outline: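 HUVECs plated onto Matrigel beds and treated with DMSO vehicle or compound at 0.1, 1 and 10 µM. Read-out is formation of a capillary-like tubular network, assessed from representative images.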

T47D [6] = test: Induction of apoptosis in human T47D cells assessed as increase in non-viable cells at 10 uM after 24 hrs using annexin-V FITC and PI staining by flow cytometric analysis relative to control; assay type: functional; outline: as §2
T47D [7] = test: Induction of apoptosis in human T47D cells assessed as increase in non-viable cells at 50 uM after 24 hrs using annexin-V FITC and PI staining by flow cytometric analysis relative to control; assay type: functional; outline: as §2
T47D [8] = test: Induction of apoptosis in human T47D cells assessed as increase in late apoptotic cells at 50 uM after 24 hrs using annexin-V FITC and PI staining by flow cytometric analysis relative to control; assay type: functional; outline: as §2
T47D [9] = test: Induction of apoptosis in human T47D cells assessed as decrease in viable cells at 10 uM after 24 hrs using annexin-V FITC and PI staining by flow cytometric analysis relative to control; assay type: functional; outline: as §2
T47D [10] = test: Induction of apoptosis in human T47D cells assessed as increase in early apoptotic cells at 1 uM after 24 hrs using annexin-V FITC and PI staining by flow cytometric analysis relative to control; assay type: functional; outline: as §2
T47D [11] = test: Induction of apoptosis in human T47D cells assessed as increase in non-viable cells at 1 uM after 24 hrs using annexin-V FITC and PI staining by flow cytometric analysis relative to control; assay type: functional; outline: as §2
HUVEC [12] = test: Antiangiogenic activity against HUVEC assessed as inhibition of wound-induced migration of cells to non-wounded region; assay type: functional, cell-based; settings: Homo sapiens
Outline: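 HUVEC wound-induced migration assay. Migration is quantified by counting the cells that moved beyond the reference line into the non-wounded region.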

T47D [13] = test: Induction of apoptosis in human T47D cells assessed as increase in early apoptotic cells at 10 uM after 24 hrs using annexin-V FITC and PI staining by flow cytometric analysis relative to control; assay type: functional; outline: as §2
T47D [14] = test: Induction of apoptosis in human T47D cells assessed as increase in early apoptotic cells at 50 uM after 24 hrs using annexin-V FITC and PI staining by flow cytometric analysis relative to control; assay type: functional; outline: as §2
T47D [15] = test: Induction of apoptosis in human T47D cells assessed as decrease in viable cells at 50 uM after 24 hrs using annexin-V FITC and PI staining by flow cytometric analysis relative to control; assay type: functional; outline: as §2
T47D [16] = test: Induction of apoptosis in human T47D cells assessed as decrease in viable cells at 1 uM after 24 hrs using annexin-V FITC and PI staining by flow cytometric analysis relative to control; assay type: functional; outline: as §2

Sequence of Phosphatidylinositol 4,5-bisphosphate 3-kinase catalytic subunit alpha isoform (P42336 whole entry, canonical isoform): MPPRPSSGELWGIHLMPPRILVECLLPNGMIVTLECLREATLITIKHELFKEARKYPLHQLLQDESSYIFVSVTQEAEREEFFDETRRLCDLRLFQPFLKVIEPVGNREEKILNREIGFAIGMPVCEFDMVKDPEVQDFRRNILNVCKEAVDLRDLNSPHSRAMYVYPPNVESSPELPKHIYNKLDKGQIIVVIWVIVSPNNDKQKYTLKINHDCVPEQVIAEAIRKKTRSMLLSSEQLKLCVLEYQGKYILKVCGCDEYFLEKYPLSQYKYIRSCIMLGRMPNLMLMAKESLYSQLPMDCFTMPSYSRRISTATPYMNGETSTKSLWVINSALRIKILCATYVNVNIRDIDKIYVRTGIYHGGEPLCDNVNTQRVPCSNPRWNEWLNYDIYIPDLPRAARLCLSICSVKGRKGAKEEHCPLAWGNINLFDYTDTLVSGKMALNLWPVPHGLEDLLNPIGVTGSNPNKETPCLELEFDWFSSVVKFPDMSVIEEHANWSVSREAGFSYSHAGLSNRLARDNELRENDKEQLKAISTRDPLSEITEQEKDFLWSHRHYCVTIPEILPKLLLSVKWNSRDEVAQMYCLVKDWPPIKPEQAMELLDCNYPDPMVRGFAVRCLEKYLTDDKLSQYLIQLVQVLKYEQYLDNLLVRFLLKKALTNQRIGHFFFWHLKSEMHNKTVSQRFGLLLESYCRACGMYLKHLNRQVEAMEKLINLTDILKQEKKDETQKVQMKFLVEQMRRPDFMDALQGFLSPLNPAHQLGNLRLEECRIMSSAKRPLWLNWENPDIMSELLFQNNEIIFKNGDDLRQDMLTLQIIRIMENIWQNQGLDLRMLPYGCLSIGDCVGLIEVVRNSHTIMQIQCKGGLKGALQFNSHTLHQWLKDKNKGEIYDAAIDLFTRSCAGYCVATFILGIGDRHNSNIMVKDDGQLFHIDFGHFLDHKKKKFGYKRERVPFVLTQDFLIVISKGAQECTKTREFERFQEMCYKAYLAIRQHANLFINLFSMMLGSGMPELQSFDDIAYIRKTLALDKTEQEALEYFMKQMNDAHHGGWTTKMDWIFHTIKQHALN

SMILES: CS(=O)(=O)Nc1cccc(-c2c[nH]c3ncc(-c4cncc(NS(=O)(=O)c5ccccc5)c4)cc23)c1
IC50 [1]: 0.95 µM

SMILES: COc1ccc(-c2c[nH]c3ncc(-c4cnc(N)c(NS(=O)(=O)N5CCOCC5)c4)cc23)cc1OC
Activity (T47D [3]): 4.98%
Activity (T47D [4]): 3.04%
IC50 (T47D [2]): 0.7 µM
Activity (HUVEC [5]): Dose-dependent effect
IC50 (SK-BR-3): 3.7 µM
Activity (T47D [6]): 2.86%
Activity (T47D [7]): 7.32%
Activity (T47D [8]): 47.5%
Activity (T47D [9]): 90.61%
Activity (T47D [10]): 1.56%
Activity (T47D [11]): 0.96%
Activity (HUVEC [12]): Dose-dependent effect
Activity (T47D [13]): 1.52%
Activity (T47D [14]): 28.24%
Activity (T47D [15]): 19.64%
Activity (T47D [16]): 94.44%

SMILES: CC(=O)c1c[nH]c2ncc(-c3cnc(N)c(NS(=O)(=O)N4CCOCC4)c3)cc12
IC50 [1]: 0.73 µM

SMILES: O=S(=O)(Nc1cncc(-c2cnc3[nH]ccc3c2)c1)c1ccccc1
IC50 [1]: 5.2 µM

SMILES: COc1ccc(-c2c[nH]c3ncc(-c4cccc(NS(=O)(=O)c5ccccc5)c4)cc23)cc1OC
IC50 [1]: 1.6 µM

SMILES: CC(=O)c1c[nH]c2ncc(-c3cncc(NS(=O)(=O)c4ccccc4)c3)cc12
IC50 [1]: 0.62 µM

More lines, in order of falling IC50 [1], values ahead:

IC50 [1]: 0.46 µM
SMILES: COc1ccc(-c2c[nH]c3ncc(-c4cncc(N)c4)cc23)cc1OC

IC50 [1]: 0.13 µM
SMILES: N#Cc1cccc(-c2c[nH]c3ncc(-c4cnc(N)c(NS(=O)(=O)N5CCOCC5)c4)cc23)c1

IC50 [1]: 0.031 µM
SMILES: N#Cc1cccc(-c2c[nH]c3ncc(-c4cncc(NS(=O)(=O)c5ccccc5)c4)cc23)c1

IC50 [1]: 0.027 µM
SMILES: N#Cc1cccc(-c2c[nH]c3ncc(-c4cncc(NS(=O)(=O)c5ccc(F)cc5F)c4)cc23)c1

IC50 (T47D [2]): 3.6 µM
IC50 (MCF7): 6.8 µM
IC50 (SK-BR-3): 12 µM
IC50 [1]: 0.012 µM
SMILES: O=S(=O)(Nc1cncc(-c2cnc3[nH]cc(-c4cccnc4)c3c2)c1)c1ccccc1

IC50 (T47D [2]): 8.5 µM
IC50 (SK-BR-3): 22 µM
IC50 [1]: 0.012 µM
SMILES: COc1ccc(-c2c[nH]c3ncc(-c4cncc(NS(=O)(=O)c5ccccc5)c4)cc23)cc1OC

IC50 [1]: 0.003 µM
SMILES: COc1ccc(-c2c[nH]c3ncc(-c4cnc(N)c(NS(=O)(=O)c5ccc(F)cc5F)c4)cc23)cc1OC
